ChEMBL document CHEMBL1146334, “3D-Quantitative structure-activity relationships of synthetic antileishmanial ring-substituted ether phospholipids” (Bioorg Med Chem, 2007)
pIC50: −log10 of the molar value.

Key:
[1] = system: Leishmania donovani; assay: Antileishmanial activity against Leishmania donovani LEM703 by MTT assay; type: functional, organism-based
[2] = Toxicity against red blood cells assessed as hemolytic activity; type: cell-based, Erythrocyte; settings: human
In short: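 Human red cells from EDTA blood of healthy volunteers were washed thrice in PBS and mixed 1:1 with compound in PBS, 100 to 6.25, for 1 h at 37 °C. After centrifugation at 800g for 10 min, supernatant absorbance was read at 550 nm against 625 nm. % hemolysis = (A − A0)/(Amax − A0) × 100, with PBS as background and water as 100%. HC50 is the concentration giving 50% hemolysis.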

[3] = system: THP-1; assay: Cytotoxicity against human THP1 cells after 72 hrs; type: functional, cell-based; settings: THP-1, 72 h
In short: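 THP1 cells at 1 × 10^6 cells/ml were exposed to test concentrations of 50 to 156 for 72 h. About 4 × 10^6 cells were then stained with PI (10 µg/ml) and SYBR-14 (0.1 mg/ml) in HEPES/NaCl/BSA buffer, pH 7.4, for 30 min at 37 °C. Flow cytometry used 488 nm excitation, analysed at least 10,000 cells, excluded autofluorescence and debris, and each experiment was repeated twice.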

[4] = system: Leishmania infantum; assay: Antileishmanial activity against Leishmania infantum LEM235 by MTT assay; type: functional, organism-based

Structure (SMILES)	pIC50 [1]	HC50 [2]	pIC50 [3]	pIC50 [4]
CCCCCCCCCCCCCCCC=C1CCC(OCCOP(=O)([O-])OCC[N+]2(C)CCCCC2)CC1 (stereo not given)	4.66	> 100 µM	4.59	5.19
C[N+]1(CCOP(=O)([O-])OCCCCCCCCCCC=C2CCCCC2)CCOCC1	5.08			4.64
C[N+]1(CCOP(=O)([O-])OCCOC2CCCCC2)CCOCC1	< 4.00			< 4.00
C[N+]1(CCOP(=O)([O-])OCCCCCCCCCCC=C2CCCCC2)CCCCC1	5.06	> 100 µM		4.32
C[N+]1(CCOP(=O)([O-])OCCCCCCCCCCC=C2C3CC4CC(C3)CC2C4)CCCCC1	5.27	> 100 µM	3.77	4.65
C[N+](C)(C)CCOP(=O)([O-])OCCCCCCCCCCCC1CCCCC1	4.99	> 100 µM	4.45	5.08
CCCCCCCCCCCC=C1CCC(OCCOP(=O)([O-])OCC[N+]2(C)CCCCC2)CC1 (stereo not given)	4.66			4.64
C[N+](C)(C)CCOP(=O)([O-])OCCOC1CCCCC1	< 4.00			< 4.00
C[N+]1(CCOP(=O)([O-])OCCCCCCCCCCC=C2C3CC4CC(C3)CC2C4)CCOCC1	5.29	> 100 µM	4.43	5.18
C[N+](C)(C)CCOP(=O)([O-])OCCCCC=C1CCCCC1	< 4.00			< 4.00
CCCCCCCCCCCC=C1CCC(OCCOP(=O)([O-])OCC[N+](C)(C)C)CC1 (stereo not given)	5.15	40.6 µM	4.59	5.49
CCCCCCCCCCCCCC=C1CCC(OCCOP(=O)([O-])OCC[N+](C)(C)C)CC1 (stereo not given)	5.41	> 100 µM	4.70	5.28
C[N+]1(CCOP(=O)([O-])OCCCCC=C2CCCCC2)CCOCC1	< 4.00			< 4.00
CCCCCCCCCCCC=C1CCC(OCCOP(=O)([O-])OCC[N+]2(C)CCOCC2)CC1 (stereo not given)	4.30	> 100 µM		4.78
C[N+](C)(C)CCOP(=O)([O-])OCCCCCCCCCCC=C1CCCCC1	5.62	68.3 µM	4.50	5.28
CCCCCCCCCCCCCCCC=C1CCC(OCCOP(=O)([O-])OCC[N+](C)(C)C)CC1 (stereo not given)	4.35	> 100 µM		4.67
C[N+]1(CCOP(=O)([O-])OCCCCC=C2CCCCC2)CCCCC1	< 4.00			< 4.00

Structure (SMILES)	pIC50 [1]	HC50 [2]	pIC50 [3]	pIC50 [4]
C[N+]1(CCOP(=O)([O-])OCCCCC=C2C3CC4CC(C3)CC2C4)CCCCC1	< 4.00			< 4.00
C[N+](C)(C)CCOP(=O)([O-])OCCCCCCCCCCC=C1C2CC3CC(C2)CC1C3	5.50	> 100 µM	4.23	5.17
CCCCCCCCCCCCCCCC=C1CCC(OCCOP(=O)([O-])OCC[N+]2(C)CCOCC2)CC1 (stereo not given)	4.79	> 100 µM	4.72	5.43
CCCCCCCCCCCCCC=C1CCC(OCCOP(=O)([O-])OCC[N+]2(C)CCOCC2)CC1 (stereo not given)	4.41	58.8 µM	4.69	4.81
C[N+](C)(C)C1CCCC1OP(=O)([O-])OCCCCCCCCCCC=C1C2CC3CC(C2)CC1C3 (stereo not given)	5.41	> 100 µM	4.13	4.42
C[N+](C)(C)C1CCCC1OP(=O)([O-])OCCCCCCCCCCC=C1CCCCC1 (stereo not given)	5.07	76.3 µM	4.51	< 4.00
C[N+](C)(C)CCOP(=O)([O-])OCCCCCC1C2CC3CC(C2)CC1C3 (stereo not given)	5.40	> 100 µM	4.23	< 4.00
C[N+](C)(C)CCOP(=O)([O-])OCCCCCCCCCCCC1C2CC3CC(C2)CC1C3 (stereo not given)	5.54	> 100 µM	3.77	5.22
C[N+](C)(C)C1CCCCC1OP(=O)([O-])OCCCCCCCCCCC=C1CCCCC1 (stereo not given)	4.58	59.8 µM		< 4.00
CCCCCCCCCCCCCC=C1CCC(OCCOP(=O)([O-])OCC[N+]2(C)CCCCC2)CC1 (stereo not given)	4.53	> 100 µM	4.19	4.94
C[N+]1(CCOP(=O)([O-])OCCOC2CCCCC2)CCCCC1	< 4.00			< 4.00
C[N+]1(CCOP(=O)([O-])OCCCCC=C2C3CC4CC(C3)CC2C4)CCOCC1	4.33			< 4.00
C[N+](C)(C)C1CCCCC1OP(=O)([O-])OCCCCCCCCCCC=C1C2CC3CC(C2)CC1C3 (stereo not given)	4.78	66.6 µM	4.40	< 4.00
CCCCCCCCCCCCC1CCC(OCCOP(=O)([O-])OCC[N+](C)(C)C)CC1 (stereo not given)	5.02	75.7 µM	4.65	5.25
C[N+](C)(C)CCOP(=O)([O-])OCCCCC=C1C2CC3CC(C2)CC1C3	5.30	> 100 µM	< 3.30	< 4.00
CCCCCCCCCCCCCCCCOP(=O)([O-])OCC[N+](C)(C)C [MILTEFOSINE]		38.3 µM		
